Assay results: ChEMBL document CHEMBL2046400, “Design, synthesis and antitumor activities of novel bis-aryl ureas derivatives as Raf kinase inhibitors” (Bioorg Med Chem, 2012)

Legend:
[1] = test system: MDA-MB-231; experiment: Antiproliferative activity against human MDA-MB-231 cells after 72 hrs by MTT assay; assay type: functional, cell-based; conditions: MDA-MB-231, 72 h
Summary of the method: (§1)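 RPMI-1640 with 10% fetal calf serum, 37 °C, 5% CO₂, 95% humidity. Cells seeded at 5.0 × 10³/well and grown 24 h, then exposed 72 h to a range of compound concentrations. MTT (5 mg/ml solution) added for a further 4 h at 37 °C. Formazan crystals dissolved and absorbance read at 570 nm. Each compound tested three times per cell line. IC50 reported as mean ± SD of three independent experiments.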

[2] = test system: BGC-823; experiment: Antiproliferative activity against human BGC823 cells after 72 hrs by MTT assay; assay type: functional, cell-based; conditions: BGC-823, 72 h; summary of the method: as §1
[3] = test system: SMMC-7721; experiment: Antiproliferative activity against human SMMC7721 cells after 72 hrs by MTT assay; assay type: functional, cell-based; conditions: SMMC-7721, 72 h; summary of the method: as §1
[4] = target: T1, RAF proto-oncogene serine/threonine-protein kinase (Homo sapiens, UniProt P04049); experiment: Inhibition of C-Raf kinase-mediated phosphorylation of Mek using [33P]gammaATP after 20 mins by scintillation counting
Summary of the method: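 The reaction was started with [γ-³³P]ATP (about 500 cpm/pmol) and run 20 min at 30 °C. It was then spotted onto a phosphocellulose mat, washed in 1% phosphoric acid, and counted by scintillation.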

[5] = Inhibition of Abl at 10 uM
[6] = target: RAC-alpha serine/threonine-protein kinase (Homo sapiens) (UniProt P31749); experiment: Inhibition of AKT1 at 10 uM
[7] = target: Mast/stem cell growth factor receptor Kit (Homo sapiens) (UniProt P10721); experiment: Inhibition of c-KIT at 10 uM
[8] = target: Hepatocyte growth factor receptor (Homo sapiens) (UniProt P08581); experiment: Inhibition of c-MET at 10 uM
[9] = target: T1, RAF proto-oncogene serine/threonine-protein kinase; experiment: Inhibition of c-Raf at 10 uM
[10] = target: Cyclin-dependent kinase 2 (Homo sapiens) (UniProt P24941); experiment: Inhibition of CDK2 at 10 uM
[11] = target: Receptor-type tyrosine-protein kinase FLT3 (Homo sapiens) (UniProt P36888); experiment: Inhibition of FLT3 at 10 uM
[12] = target: Macrophage colony-stimulating factor 1 receptor (Homo sapiens) (UniProt P07333); experiment: Inhibition of FMS at 10 uM
[13] = target: Tyrosine-protein kinase Fyn (Homo sapiens) (UniProt P06241); experiment: Inhibition of FYN at 10 uM
[14] = target: Fibroblast growth factor receptor 1 (Homo sapiens) (UniProt P11362); experiment: Inhibition of FGFR1 at 10 uM
[15] = target: Inhibitor of nuclear factor kappa-B kinase subunit beta (Homo sapiens) (UniProt O14920); experiment: Inhibition of IKKbeta at 10 uM
[16] = target: Tyrosine-protein kinase JAK2 (Homo sapiens) (UniProt O60674); experiment: Inhibition of JAK2 at 10 uM
[17] = target: Platelet-derived growth factor receptor alpha (Homo sapiens) (UniProt P16234); experiment: Inhibition of PDGFRalpha at 10 uM
[18] = target: Focal adhesion kinase 1 (Homo sapiens) (UniProt Q05397); experiment: Inhibition of PTK2 at 10 uM
[19] = Inhibition of PKA at 10 uM
[20] = target: Serine/threonine-protein kinase PLK1 (Homo sapiens) (UniProt P53350); experiment: Inhibition of PLK1 at 10 uM
[21] = target: Vascular endothelial growth factor receptor 2 (Homo sapiens) (UniProt P35968); experiment: Inhibition of KDR at 10 uM
[22] = target: Tyrosine-protein kinase SYK (Homo sapiens) (UniProt P43405); experiment: Inhibition of SYK at 10 uM
[23] = target: Angiopoietin-1 receptor (Homo sapiens) (UniProt Q02763); experiment: Inhibition of TIE2 at 10 uM
[24] = target: Vascular endothelial growth factor receptor 2 (Homo sapiens) (UniProt P35968); experiment: Inhibition of VEGFR2 at 10 uM

T1 sequence (P04049 whole entry): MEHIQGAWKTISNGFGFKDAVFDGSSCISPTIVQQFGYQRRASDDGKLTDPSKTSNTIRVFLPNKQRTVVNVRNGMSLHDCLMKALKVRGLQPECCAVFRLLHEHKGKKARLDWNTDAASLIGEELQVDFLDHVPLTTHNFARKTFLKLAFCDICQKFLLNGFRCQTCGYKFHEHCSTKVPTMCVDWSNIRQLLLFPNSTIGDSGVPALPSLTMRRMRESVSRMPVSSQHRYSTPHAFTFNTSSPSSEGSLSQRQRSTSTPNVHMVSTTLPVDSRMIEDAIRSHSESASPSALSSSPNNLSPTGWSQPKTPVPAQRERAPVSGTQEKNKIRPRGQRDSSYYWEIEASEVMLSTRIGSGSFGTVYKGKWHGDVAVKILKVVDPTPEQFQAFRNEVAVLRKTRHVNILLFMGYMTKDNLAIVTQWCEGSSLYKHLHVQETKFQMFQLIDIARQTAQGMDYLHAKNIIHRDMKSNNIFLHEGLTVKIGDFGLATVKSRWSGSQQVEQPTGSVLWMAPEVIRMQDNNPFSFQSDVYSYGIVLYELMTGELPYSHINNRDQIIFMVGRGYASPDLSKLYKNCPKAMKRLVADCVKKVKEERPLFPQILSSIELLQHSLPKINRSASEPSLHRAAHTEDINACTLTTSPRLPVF
Chain of Vascular endothelial growth factor receptor 2 (Homo sapiens) (P35968 whole entry): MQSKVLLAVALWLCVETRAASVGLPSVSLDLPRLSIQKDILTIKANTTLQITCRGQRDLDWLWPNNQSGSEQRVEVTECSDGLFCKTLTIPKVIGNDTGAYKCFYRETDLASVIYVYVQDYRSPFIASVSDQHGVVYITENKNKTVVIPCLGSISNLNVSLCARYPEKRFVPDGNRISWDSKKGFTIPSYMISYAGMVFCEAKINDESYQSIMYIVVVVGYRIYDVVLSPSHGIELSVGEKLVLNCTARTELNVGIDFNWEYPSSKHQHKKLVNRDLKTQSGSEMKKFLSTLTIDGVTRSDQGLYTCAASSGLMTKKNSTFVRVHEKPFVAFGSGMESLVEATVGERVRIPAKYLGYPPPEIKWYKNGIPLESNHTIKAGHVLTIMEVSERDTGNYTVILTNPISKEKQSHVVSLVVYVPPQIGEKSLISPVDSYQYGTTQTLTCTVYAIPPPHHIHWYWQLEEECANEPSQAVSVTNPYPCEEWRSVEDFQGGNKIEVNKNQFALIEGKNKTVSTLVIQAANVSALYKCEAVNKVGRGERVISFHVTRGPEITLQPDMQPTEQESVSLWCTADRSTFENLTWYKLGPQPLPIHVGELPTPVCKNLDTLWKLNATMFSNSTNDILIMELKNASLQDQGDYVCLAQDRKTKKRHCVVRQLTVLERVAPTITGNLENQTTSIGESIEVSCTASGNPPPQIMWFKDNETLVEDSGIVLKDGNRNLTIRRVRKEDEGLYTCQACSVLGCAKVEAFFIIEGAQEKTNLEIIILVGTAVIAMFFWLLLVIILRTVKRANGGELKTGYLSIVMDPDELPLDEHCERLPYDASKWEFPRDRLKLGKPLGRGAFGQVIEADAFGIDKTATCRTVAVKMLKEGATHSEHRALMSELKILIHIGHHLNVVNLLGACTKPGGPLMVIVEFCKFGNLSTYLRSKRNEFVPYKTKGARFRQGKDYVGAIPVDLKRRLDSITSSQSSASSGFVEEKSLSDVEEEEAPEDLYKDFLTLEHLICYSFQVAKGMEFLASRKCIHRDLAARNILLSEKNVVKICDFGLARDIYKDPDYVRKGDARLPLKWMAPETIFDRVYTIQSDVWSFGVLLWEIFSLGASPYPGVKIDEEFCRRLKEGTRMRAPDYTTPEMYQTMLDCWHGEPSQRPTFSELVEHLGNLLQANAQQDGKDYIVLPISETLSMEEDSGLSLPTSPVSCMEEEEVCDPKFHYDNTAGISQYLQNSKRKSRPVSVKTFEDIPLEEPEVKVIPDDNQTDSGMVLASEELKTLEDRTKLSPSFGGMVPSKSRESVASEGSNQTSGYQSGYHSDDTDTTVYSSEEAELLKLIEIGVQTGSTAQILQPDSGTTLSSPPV
Chain of Tyrosine-protein kinase Fyn (Homo sapiens) (P06241 2-537 limits assumed): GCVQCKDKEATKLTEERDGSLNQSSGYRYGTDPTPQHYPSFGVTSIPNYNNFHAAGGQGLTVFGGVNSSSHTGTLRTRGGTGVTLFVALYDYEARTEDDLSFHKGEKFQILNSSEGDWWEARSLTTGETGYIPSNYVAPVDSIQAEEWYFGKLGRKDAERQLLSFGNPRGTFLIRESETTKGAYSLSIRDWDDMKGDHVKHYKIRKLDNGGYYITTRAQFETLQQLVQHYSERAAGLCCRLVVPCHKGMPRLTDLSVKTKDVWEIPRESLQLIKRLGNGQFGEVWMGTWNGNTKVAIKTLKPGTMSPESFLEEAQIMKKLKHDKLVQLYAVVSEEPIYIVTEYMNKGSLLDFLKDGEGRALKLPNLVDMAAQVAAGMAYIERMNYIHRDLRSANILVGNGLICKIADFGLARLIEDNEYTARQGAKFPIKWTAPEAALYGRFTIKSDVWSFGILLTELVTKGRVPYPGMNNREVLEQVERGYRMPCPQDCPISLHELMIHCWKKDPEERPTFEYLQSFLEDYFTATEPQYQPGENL
Chain of Inhibitor of nuclear factor kappa-B kinase subunit beta (Homo sapiens) (O14920 whole entry): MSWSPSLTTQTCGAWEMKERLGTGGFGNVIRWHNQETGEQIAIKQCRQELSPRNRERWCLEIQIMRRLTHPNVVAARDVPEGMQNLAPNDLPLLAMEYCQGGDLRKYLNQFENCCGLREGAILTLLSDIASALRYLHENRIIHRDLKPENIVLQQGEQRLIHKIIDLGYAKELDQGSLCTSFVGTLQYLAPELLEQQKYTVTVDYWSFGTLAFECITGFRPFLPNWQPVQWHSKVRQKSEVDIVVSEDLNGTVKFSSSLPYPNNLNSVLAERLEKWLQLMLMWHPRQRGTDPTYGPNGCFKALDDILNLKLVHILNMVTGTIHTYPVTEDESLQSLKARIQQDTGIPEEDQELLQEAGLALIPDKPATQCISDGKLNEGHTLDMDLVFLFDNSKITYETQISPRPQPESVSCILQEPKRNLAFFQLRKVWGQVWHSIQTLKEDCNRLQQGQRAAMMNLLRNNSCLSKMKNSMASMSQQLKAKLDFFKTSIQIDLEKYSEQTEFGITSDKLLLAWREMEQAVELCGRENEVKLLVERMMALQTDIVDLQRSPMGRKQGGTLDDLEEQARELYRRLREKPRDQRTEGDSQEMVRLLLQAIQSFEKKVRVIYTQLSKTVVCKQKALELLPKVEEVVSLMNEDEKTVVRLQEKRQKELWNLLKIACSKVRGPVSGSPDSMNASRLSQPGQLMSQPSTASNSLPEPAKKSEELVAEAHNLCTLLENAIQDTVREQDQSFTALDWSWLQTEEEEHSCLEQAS
Chain of RAC-alpha serine/threonine-protein kinase (Homo sapiens) (P31749 whole entry): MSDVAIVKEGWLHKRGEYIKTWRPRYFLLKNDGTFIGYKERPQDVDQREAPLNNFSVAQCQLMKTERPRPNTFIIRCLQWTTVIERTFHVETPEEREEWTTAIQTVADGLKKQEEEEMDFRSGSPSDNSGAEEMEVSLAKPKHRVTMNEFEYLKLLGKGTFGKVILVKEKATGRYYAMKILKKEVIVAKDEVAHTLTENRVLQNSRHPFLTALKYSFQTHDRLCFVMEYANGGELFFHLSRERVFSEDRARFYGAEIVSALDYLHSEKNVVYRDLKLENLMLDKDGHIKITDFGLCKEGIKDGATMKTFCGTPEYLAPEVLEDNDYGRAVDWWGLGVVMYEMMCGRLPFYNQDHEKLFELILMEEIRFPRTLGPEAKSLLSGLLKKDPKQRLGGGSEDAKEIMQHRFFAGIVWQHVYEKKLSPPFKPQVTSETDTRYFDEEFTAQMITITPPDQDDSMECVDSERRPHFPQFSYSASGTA
Chain of Macrophage colony-stimulating factor 1 receptor (Homo sapiens) (P07333 whole entry): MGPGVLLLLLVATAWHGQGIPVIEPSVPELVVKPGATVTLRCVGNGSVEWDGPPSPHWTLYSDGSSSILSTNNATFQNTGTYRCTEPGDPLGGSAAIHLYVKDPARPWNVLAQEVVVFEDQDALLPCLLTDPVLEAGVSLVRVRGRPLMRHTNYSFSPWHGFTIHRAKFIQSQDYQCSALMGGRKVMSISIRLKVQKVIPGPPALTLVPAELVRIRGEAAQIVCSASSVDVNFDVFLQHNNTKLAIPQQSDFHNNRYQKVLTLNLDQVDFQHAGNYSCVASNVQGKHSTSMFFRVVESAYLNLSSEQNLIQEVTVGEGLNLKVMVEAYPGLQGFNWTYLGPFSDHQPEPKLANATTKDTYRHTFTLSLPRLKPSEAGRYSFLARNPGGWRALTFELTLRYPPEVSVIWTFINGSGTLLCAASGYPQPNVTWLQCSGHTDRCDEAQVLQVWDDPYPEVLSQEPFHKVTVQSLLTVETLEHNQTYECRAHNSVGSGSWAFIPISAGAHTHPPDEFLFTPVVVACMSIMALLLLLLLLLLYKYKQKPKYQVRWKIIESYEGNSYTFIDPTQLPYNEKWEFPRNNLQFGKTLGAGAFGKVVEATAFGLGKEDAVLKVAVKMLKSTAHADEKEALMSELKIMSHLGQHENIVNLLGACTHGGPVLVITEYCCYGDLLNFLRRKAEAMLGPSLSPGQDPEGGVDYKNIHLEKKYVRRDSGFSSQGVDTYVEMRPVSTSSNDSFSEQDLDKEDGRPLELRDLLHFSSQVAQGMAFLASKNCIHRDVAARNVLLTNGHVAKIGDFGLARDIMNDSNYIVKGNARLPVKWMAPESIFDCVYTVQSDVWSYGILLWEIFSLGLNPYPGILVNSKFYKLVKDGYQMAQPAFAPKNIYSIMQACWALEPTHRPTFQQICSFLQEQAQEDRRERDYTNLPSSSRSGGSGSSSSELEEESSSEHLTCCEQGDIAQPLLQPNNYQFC

Row | Structure (SMILES) | IC50 [1] [µM] | IC50 [2] [µM] | IC50 [3] [µM] | IC50 [4] [nM] | other results
1 | O=C(Nc1ccc(Oc2ccnc(-c3ncc(C(F)(F)F)[nH]3)c2)cc1Cl)Nc1cc(C(F)(F)F)ccc1Cl | 7.03 | 14.2 | 5.29 | 35.9 | –
2 | COc1cc(NC(=O)Nc2ccc(Oc3ccnc(-c4ncc(C(F)(F)F)[nH]4)c3)cc2Cl)cc(OC)c1OC | > 100 | > 100 | > 100 | – | –
3 | O=C(Nc1ccc(F)cc1)Nc1ccc(Oc2ccnc(-c3ncc(C(F)(F)F)[nH]3)c2)cc1 | 38.7 | 23.7 | 36.2 | 94.9 | –
4 | Cc1cccc(Cl)c1NC(=O)Nc1ccc(Oc2ccnc(-c3ncc(C(F)(F)F)[nH]3)c2)cc1 | 76.6 | 84 | 57.9 | 120 | –
5 | O=C(Nc1ccc(Oc2ccnc(-c3ncc(C(F)(F)F)[nH]3)c2)cc1)Nc1ccc(Cl)c(C(F)(F)F)c1 | 1.21 | 13.2 | 1.38 | 10.6 | inhibition [5]: 44.3%; inhibition [6]: 11.7%; inhibition [7]: 23.9%; inhibition [8]: 2.2%; inhibition [9]: 95.3%; inhibition [10]: 7.8%; inhibition [11]: 17.7%; inhibition [12]: 50.8%; inhibition [13]: 0.4%; inhibition [14]: 20.2%; inhibition [15]: 5.6%; inhibition [16]: 0%; inhibition [17]: 0%; inhibition [18]: 4.9%; inhibition [19]: 1.3%; inhibition [20]: 8.7%; inhibition [21]: 3.5%; inhibition [22]: 20.4%; inhibition [23]: 27.5%; inhibition [24]: 36.8%
6 | Cc1cc(NC(=O)Nc2ccc(Oc3ccnc(-c4ncc(C(F)(F)F)[nH]4)c3)cc2)no1 | 44.8 | 97.7 | 87.7 | 148 | –
7 | O=C(Nc1ccc(Oc2ccnc(-c3ncc(C(F)(F)F)[nH]3)c2)cc1)Nc1ccc(F)c(Cl)c1 | 11.3 | 15.7 | 9.69 | 69.2 | –
8 | O=C(Nc1cccc(C(F)(F)F)c1)Nc1ccc(Oc2ccnc(-c3ncc(C(F)(F)F)[nH]3)c2)cc1Cl | 14.2 | 23.2 | 9.72 | 64.8 | –
9 | O=C(Nc1ccc(Oc2ccnc(-c3ncc(C(F)(F)F)[nH]3)c2)cc1)Nc1cccc(C(F)(F)F)c1 | 10.7 | 26.2 | 11.7 | 87.8 | –
10 | O=C(Nc1ccc(Cl)c(C(F)(F)F)c1)Nc1ccc(Oc2ccnc(-c3ncc(C(F)(F)F)[nH]3)c2)cc1Cl | 3.77 | 11.1 | 6.52 | 22.1 | –
11 | Cc1ccc(NC(=O)Nc2ccc(Oc3ccnc(-c4ncc(C(F)(F)F)[nH]4)c3)cc2Cl)cc1C(F)(F)F | 10.1 | 33.4 | 8.38 | 46.7 | –
12 | O=C(Nc1ccc(Oc2ccnc(-c3ncc(C(F)(F)F)[nH]3)c2)cc1)Nc1ccc(Br)cc1F | 25.4 | 66.8 | 44.6 | 81.5 | –
13 | O=C(Nc1ccc(Oc2ccnc(-c3ncc(C(F)(F)F)[nH]3)c2)cc1)Nc1cc(C(F)(F)F)ccc1Cl | 7.83 | 18.4 | 6.84 | 75.9 | –
14 | CNC(=O)c1cc(Oc2ccc(NC(=O)Nc3ccc(Cl)c(C(F)(F)F)c3)cc2)ccn1 [SORAFENIB] | 7.18 | 10.9 | 6.23 | – | –
15 | O=C(Nc1ccc(Oc2ccnc(-c3ncc(C(F)(F)F)[nH]3)c2)cc1)Nc1ccc(Cl)c(Cl)c1 | 2.03 | 10.7 | 3.06 | 13.1 | –
16 | O=C(Nc1ccc(Oc2ccnc(-c3ncc(C(F)(F)F)[nH]3)c2)cc1)Nc1ccc2c(c1)OCO2 | 63.2 | > 100 | 92.4 | – | –
17 | O=C(Nc1ccc(F)c(C(F)(F)F)c1)Nc1ccc(Oc2ccnc(-c3ncc(C(F)(F)F)[nH]3)c2)cc1Cl | 8.21 | 17.7 | 5.72 | 77.7 | –
18 | COc1ccc(NC(=O)Nc2ccc(Oc3ccnc(-c4ncc(C(F)(F)F)[nH]4)c3)cc2)cc1 | 95.4 | > 100 | > 100 | – | –
19 | O=C(Nc1ccc(Cl)c(Cl)c1)Nc1ccc(Oc2ccnc(-c3ncc(C(F)(F)F)[nH]3)c2)cc1Cl | 1.77 | 12.7 | 2.49 | 16.5 | –
